Data: ChEMBL document CHEMBL1121513, “Separation of potent central and renal dopamine agonist activity in substituted 6-chloro-2,3,4,5-tetrahydro-7,8-dihydroxy-1-phenyl-1H-3-benzazepines” (J Med Chem, 1980)
pEC50: −log10 of the molar value.

Legend:
[1] = Renal vasodilator activity was measured between ED20, heart rate (HR) test, and ED15 RVR.; format: functional
How it was run: (§1)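 In anesthetized dogs with electromagnetic renal and iliac blood-flow probes, carotid pressure and ECG-triggered heart rate, drug was given as cumulative iv infusions rising about threefold every 5 min. Resistance was pressure divided by flow. Each ratio divides the dose giving a 30% IVR change, a 20% MABP rise or a 20% HR change by the RVR ED15.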

Rattus norvegicus [2] = species: Rattus norvegicus; assay: Central dopaminergic activity was determined by testing compound for dopamine agonist activity mediated by adenylase cyclase in rat; format: functional, organism-based
[3] = Renal vasodilator activity was measured between ED20, measure of mean arterial blood pressure (MABP) test, and ED15 RVR.; format: functional; how it was run: as §1
Canis familiaris [4] = species: Canis familiaris; assay: Potency was expressed as the average maximum cumulative dose required to decrease renal vascular resistance by 15%; format: functional, Canis lupus familiaris
How it was run: (§2)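 Anesthetized dogs were surgically prepared for electromagnetic measurement of renal and iliac artery blood flow, carotid blood pressure, and ECG-triggered cardiometer heart rate. Drug was infused into an antecubital vein at cumulative, usually threefold increasing doses, 5 min per level. Renal vascular resistance was calculated as mean arterial pressure divided by mean blood flow, with a […] change needed for significance.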

Canis familiaris [5] = assay: Effective Dose (ED15) required to decrease renal vascular resistance by 15% in anesthetized dogs administered intravenously; format: functional; conditions: Canis lupus familiaris, iv; how it was run: as §2
[6] = Renal vasodilator activity was measured between ED30, measure in iliac vascular resistance (IVR) test, and ED15 RVR; format: functional; how it was run: as §1
Canis familiaris [7] = assay: Effective Dose (ED15) required to decrease renal vascular resistance by 15% in anesthetized dogs administered intravenously; d = increase in renal resistance were seen; format: functional, organism-based; conditions: Canis lupus familiaris; how it was run: as §2
Rattus norvegicus [8] = assay: Central dopaminergic activity was determined by testing compound for its ability to produce contralateral rotation in lesioned rat after intracerebrally administration; format: functional
Rattus norvegicus [9] = assay: Central dopaminergic activity was determined by testing compound for its ability to produce contralateral rotation in lesioned rat after ip administration; format: functional

**Q.** Which Selectivity ratio [1] does the source give for NCCc1ccc(O)c(O)c1 [DOPAMINE] here?
**A.** The Selectivity ratio was 141.

**Q.** What about the pEC50 (Rattus norvegicus [2]) of the same compound?
**A.** The pEC50 was 5.46.

**Q.** And the Selectivity ratio [3]?
**A.** The Selectivity ratio was 113.

**Q.** And the Average max (Canis familiaris [4])?
**A.** The Average max was 36%.

**Q.** What about the ED15 (Canis familiaris [5]) of the same compound?
**A.** Its ED15 is 2.7 µg/kg.

**Q.** And the Selectivity ratio [6]?
**A.** The Selectivity ratio was 56.

**Q.** What does the source list for Oc1ccc(C2CNCCc3cc(O)c(O)cc32)cc1 (configuration not stated)?
**A.** pEC50 (Rattus norvegicus [2]): 6.30; ED15 (Canis familiaris [7]): Significant increases

**Q.** With Oc1ccc(C2CNCCc3c2cc(O)c(O)c3Cl)cc1 (configuration not stated) [FENOLDOPAM] as the compound, how does the RD500 (Rattus norvegicus [8]) read?
**A.** The RD500 was 0.5 µg/rat.

**Q.** What about the Selectivity ratio [1] of the same compound?
**A.** The Selectivity ratio was >6072.

**Q.** And the pEC50 (Rattus norvegicus [2])?
**A.** The pEC50 was 7.74.

**Q.** And the RD500 (Rattus norvegicus [9])?
**A.** The RD500 was 10000 µg/kg.

**Q.** What about the Selectivity ratio [3] of the same compound?
**A.** Its Selectivity ratio is >6072.

**Q.** What about the Average max (Canis familiaris [4]) of the same compound?
**A.** Its Average max is 59%.

**Q.** And the ED15 (Canis familiaris [5])?
**A.** The ED15 was 0.3 µg/kg.

**Q.** And the Selectivity ratio [6]?
**A.** Its Selectivity ratio is > 6070.

**Q.** Which RD500 (Rattus norvegicus [8]) does the source give for Oc1cc2c(c(Cl)c1O)CCNCC2c1ccccc1 (configuration not stated) here?
**A.** Its RD500 is 0.22 µg/rat.

**Q.** What about the RD500 (Rattus norvegicus [9]) of the same compound?
**A.** The RD500 was 300 µg/kg.

**Q.** What about the Average max (Canis familiaris [4]) of the same compound?
**A.** The Average max was 39%.

**Q.** What about the ED15 (Canis familiaris [5]) of the same compound?
**A.** The ED15 was 3.5 µg/kg.

**Q.** Which results are given for Oc1cc2c(cc1O)C(c1ccccc1)CNCC2 (configuration not stated) [SKF-38393]?
**A.** RD500 (Rattus norvegicus [8]): 0.18 µg/rat; pEC50 (Rattus norvegicus [2]): 7.10; RD500 (Rattus norvegicus [9]): 700 µg/kg; Selectivity ratio [3]: 10; Average max (Canis familiaris [4]): 19%; ED15 (Canis familiaris [5]): 31 µg/kg; Selectivity ratio [6]: 15
